The text below walks through data of ChEMBL document CHEMBL4373681, “Aurantiamide-related dipeptide derivatives are formyl peptide receptor 1 antagonists” (Medchemcomm, 2019).

The target of assay [1] is T1, N-formyl peptide receptor 2 (Homo sapiens, UniProt P25090).
T1 sequence (P25090 whole entry): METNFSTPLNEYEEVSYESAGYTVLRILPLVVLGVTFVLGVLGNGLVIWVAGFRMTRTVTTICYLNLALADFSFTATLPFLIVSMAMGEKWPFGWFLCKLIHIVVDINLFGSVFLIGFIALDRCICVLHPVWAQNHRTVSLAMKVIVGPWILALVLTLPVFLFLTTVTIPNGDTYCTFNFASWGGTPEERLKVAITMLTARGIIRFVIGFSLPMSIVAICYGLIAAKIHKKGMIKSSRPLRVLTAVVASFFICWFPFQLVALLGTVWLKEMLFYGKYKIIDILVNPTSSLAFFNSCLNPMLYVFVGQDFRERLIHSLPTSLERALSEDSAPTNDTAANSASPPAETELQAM
The experiment in a line: Agonist activity at FRP2 (unknown origin) transfected in human HL60 cells assessed as calcium mobilization incubated for 30 mins and measured for 5 sec for 240 sec by fluorometry. Type of assay: functional, cell-based. In a few lines: (§1)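 Stably transfected HL60 cells, with G418 dropped in the final culture round, loaded with Fluo-4 AM (1.25 µg/mL final) for 30 min at 37 °C in the dark. Cells were washed into HBSS with Ca2+/Mg2+ plus 10 mM HEPES, 2×10^5 cells/well. Compound added by injector, fluorescence (ex 485/em 538 nm) read every 5 s for 240 s at room temperature. Peak change over baseline in the first 3 min; EC50 by nonlinear regression.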
On the technique in general: Calcium flux is commonly read through the fluorescence of an indicator in the cells.

Assay [2] concerns the target T2, fMet-Leu-Phe receptor (Homo sapiens, UniProt P21462).
T2 sequence (P21462 whole entry): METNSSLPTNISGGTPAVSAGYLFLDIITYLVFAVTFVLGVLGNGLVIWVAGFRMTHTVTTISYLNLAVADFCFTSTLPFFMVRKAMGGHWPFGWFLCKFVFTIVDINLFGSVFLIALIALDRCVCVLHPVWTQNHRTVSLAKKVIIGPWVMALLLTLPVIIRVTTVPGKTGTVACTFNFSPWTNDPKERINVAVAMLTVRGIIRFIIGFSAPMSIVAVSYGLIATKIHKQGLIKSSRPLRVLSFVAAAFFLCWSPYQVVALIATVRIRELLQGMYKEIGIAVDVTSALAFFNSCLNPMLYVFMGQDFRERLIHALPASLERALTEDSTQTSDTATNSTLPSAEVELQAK
Briefly: Antagonist activity against FPR1 in human neutrophils assessed as calcium mobilization preincubated for 30 mins followed by fMLF addition and measured for 5 sec for 240 sec by fluorometry.

The target in assay [3] is T1, N-formyl peptide receptor 2. The experiment in a line: Antagonist activity against FPR2 (unknown origin) transfected in human HL60 cells assessed as calcium mobilization preincubated for 30 mins followed by WKYMVM addition and measured for 5 sec for 240 sec by fluorometry. Type of assay: functional, cell-based. An outline of the steps: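 FPR2-transfected HL60 cells, Fluo-4 AM-loaded (1.25 µg/mL final, 30 min, 37 °C), in HBSS+/10 mM HEPES, 2×10^5 cells/well. 30 min room-temperature compound pretreatment, then 5 nM WKYMVM. Peak fluorescence rise (485/538 nm) in the first 3 min, normalized to 5 nM WKYMVM alone (100%). IC50 by nonlinear regression of 5–6-point curves.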

Assay [4] concerns the target T2, fMet-Leu-Phe receptor. Briefly: Antagonist activity against FPR1 (unknown origin) transfected in human HL60 cells assessed as calcium mobilization preincubated for 30 mins followed by fMLF addition and measured for 5 sec for 240 sec by fluorometry. Type of assay: functional, cell-based. An outline of the steps:
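FPR1-HL60 cells or donor neutrophils, Fluo-4 AM-loaded (1.25 µg/mL final, 30 min, 37 °C), in HBSS+/10 mM HEPES, 2×10^5 cells/well. Compound pretreatment 30 min at room temperature, then 5 nM fMLF. Peak fluorescence rise (485/538 nm) in the first 3 min was normalized to 5 nM fMLF alone (100%). IC50 from 5–6-point curves by nonlinear regression; maximal antagonist concentration ~50 μM.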

Another assay relates to Neutrophil. The experiment in a line: Inhibition of fMLF-induced migration of human neutrophil preincubated for 30 mins followed by fMLF stimulation and measured after 60 mins by luminescence based assay.
Assay [5] deals with T2, fMet-Leu-Phe receptor. Briefly: Agonist activity at FPR1 (unknown origin) transfected in human HL60 cells assessed as calcium mobilization incubated for 30 mins and measured for 5 sec for 240 sec by fluorometry. Type of assay: functional, cell-based. In a few lines: as §1
Assay [6] addresses T2, fMet-Leu-Phe receptor. The experiment in a line: Agonist activity at FPR1 in human neutrophils assessed as calcium mobilization incubated for 30 mins and measured for 5 sec for 240 sec by fluorometry. It counts as functional. In a few lines: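 Neutrophils from healthy donor blood were isolated by dextran sedimentation, Histopaque 1077 gradient and hypotonic RBC lysis. They were loaded with Fluo-4 AM (1.25 µg/mL final) for 30 min at 37 °C, then resuspended in HBSS+ with 10 mM HEPES, 2×10^5 cells/well. Compound injected; fluorescence (485/538 nm) read every 5 s for 240 s at room temperature. Peak rise over baseline in the first 3 min; EC50 by nonlinear regression.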

Non-standard residues stand in square brackets, D forms with d. Residues, ends and D or L forms follow the SMILES beside them. *: point of attachment. dCha = N[C@H](CC1CCCCC1)C(=O)O; Bz = O=C(c1ccccc1)*

Broadly, the EC50 is the concentration at which the effect is half-maximal. As usually defined, the IC50 is the concentration that gives 50% inhibition. With `COC(=O)[C@H](Cc1ccccc1)NC(=O)[C@H](Cc1c[nH]c2ccccc12)NC(=O)c1ccccc1`, the 50% effective concentration (EC50) entry (in assay [1]; at fMet-Leu-Phe receptor [5]; at fMet-Leu-Phe receptor [6]) was “Not Active” in each case. Besides, the IC50 came to 2.4 µM on fMet-Leu-Phe receptor [2], 12.3 µM in assay [3] (read-out: IC50), 5.8 µM at fMet-Leu-Phe receptor [4] and 1.6 µM in the assay with Neutrophil.
`COC(=O)[C@H](Cc1ccccc1)NC(=O)[C@@H](Cc1c[nH]c2ccccc12)NC(=O)c1ccccc1`: the EC50 result (in assay [1]; at fMet-Leu-Phe receptor [5]; at fMet-Leu-Phe receptor [6]) was “Not Active” each time. For the same compound, the values for the IC50 (at fMet-Leu-Phe receptor [2]; in assay [3]; on fMet-Leu-Phe receptor [4]) were 10.9 µM, “Not Active” and 37.4 µM, respectively.
Consider `COC(=O)[C@@H](Cc1ccccc1)NC(=O)[C@H](Cc1c[nH]c2ccccc12)NC(=O)C1CCCCC1`, for which the EC50 entry (in assay [1]; at fMet-Leu-Phe receptor [5]; at fMet-Leu-Phe receptor [6]) was “Not Active” each time. In addition, the IC50 at fMet-Leu-Phe receptor [2] is 3.3 µM; in assay [3], “Not Active”; at fMet-Leu-Phe receptor [4], 0.54 µM; in the assay on Neutrophil it was 3.1 µM.
For `COC(=O)[C@@H](CC(C)C)NC(=O)[C@H](Cc1c[nH]c2ccccc12)NC(=O)c1ccccc1`, the results for the EC50 (in assay [1] (read-out: EC50); on fMet-Leu-Phe receptor [5]; on fMet-Leu-Phe receptor [6]) were 10.9 µM, “Not Active” and “Not Active”, respectively. The IC50 was 14.5 µM at fMet-Leu-Phe receptor [2], “Not Active” in assay [3] and 24.7 µM at fMet-Leu-Phe receptor [4].
Turning to `COC(=O)[C@H](NC(=O)[C@H](Cc1c[nH]c2ccccc12)NC(=O)c1ccccc1)C(C)C`, the EC50 entry (in assay [1]; at fMet-Leu-Phe receptor [5]; at fMet-Leu-Phe receptor [6]) was “Not Active” in each case. Besides, the IC50 was 25.3 µM on fMet-Leu-Phe receptor [2], “Not Active” in assay [3] and 11.7 µM at fMet-Leu-Phe receptor [4].
As to `COC(=O)[C@@H](Cc1ccccc1)NC(=O)[C@@H](Cc1c[nH]c2ccccc12)NC(=O)c1ccccc1`, the EC50 entry (in assay [1]; at fMet-Leu-Phe receptor [5]; on fMet-Leu-Phe receptor [6]) was “Not Active” in each case. Besides, the IC50 on fMet-Leu-Phe receptor [2] is 31.3 µM; in assay [3] it was “Not Active”; on fMet-Leu-Phe receptor [4], 16.5 µM.
On to `COC(=O)[C@@H](Cc1ccccc1)NC(=O)[C@H](Cc1c[nH]c2ccccc12)NC(=O)CC(C)C`, for which the EC50 entry (in assay [1]; at fMet-Leu-Phe receptor [5]; at fMet-Leu-Phe receptor [6]) was “Not Active” in each case. Further, the IC50 on fMet-Leu-Phe receptor [2] is 27.7 µM; in assay [3], “Not Active”; at fMet-Leu-Phe receptor [4], 19.6 µM.
Consider `COC(=O)[C@@H](Cc1ccccc1)NC(=O)[C@H](Cc1c[nH]c2ccccc12)NC(=O)OC(C)(C)C`, for which the EC50 in assay [1] (read-out: EC50) was 10.5 µM; at fMet-Leu-Phe receptor [5] it was “Not Active”; at fMet-Leu-Phe receptor [6], “Not Active”. For the same compound, the IC50 at fMet-Leu-Phe receptor [2] is 12.6 µM; in assay [3], “Not Active”; on fMet-Leu-Phe receptor [4], 17.1 µM.
As for `COC(=O)[C@@H](Cc1ccccc1)NC(=O)[C@H](Cc1c[nH]c2ccccc12)NC(=O)c1ccccc1`, the EC50 result (in assay [1]; at fMet-Leu-Phe receptor [5]; on fMet-Leu-Phe receptor [6]) was “Not Active” throughout. The IC50 at fMet-Leu-Phe receptor [2] is 0.18 µM; in assay [3], “Not Active”; on fMet-Leu-Phe receptor [4] it was 0.45 µM; in the assay on Neutrophil, 0.48 µM.
For `COC(=O)[C@@H](CC1CCCCC1)NC(=O)[C@H](Cc1c[nH]c2ccccc12)NC(=O)c1ccccc1` (Bz-Trp-[dCha]-OMe), the EC50 result (in assay [1]; on fMet-Leu-Phe receptor [5]; on fMet-Leu-Phe receptor [6]) was “Not Active” throughout. Also, the IC50 on fMet-Leu-Phe receptor [2] was 0.12 µM; in assay [3] it was “Not Active”; on fMet-Leu-Phe receptor [4] it was 0.67 µM; with Neutrophil, 0.62 µM.
